Activity calls are given as the source filed them. The rule behind the calls is not given here.
Legend:
[1] = Tmax in rat at 10 mg/kg, po; format: ADME, organism-based; design: dose 10 mg/kg, route oral; settings: in vivo
Method in brief: (§1)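 Pharmacokinetics run in rats, dogs, cynomolgus monkeys and chimpanzees, with two animals per species for the iv arm and two per species for the oral arm. Parameters were derived per species and route: CL, Vss and T1/2 from iv dosing; Cmax, Tmax, AUC, T1/2 and F% from oral dosing. Values are reported as mean ± spread.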

[2] = Half life in chimpanzee at 1 mg/kg, iv; format: ADME, organism-based, Pan troglodytes; design: dose 1 mg/kg, route intravenous; settings: in vivo; method in brief: as §1
Cytochrome P450 2C19 = Cytochrome P450 2C19 (Homo sapiens, UniProt P33261); test: Inhibition of CYP2C19; format: ADME
Cytochrome P450 2C19, sequence (P33261 whole entry): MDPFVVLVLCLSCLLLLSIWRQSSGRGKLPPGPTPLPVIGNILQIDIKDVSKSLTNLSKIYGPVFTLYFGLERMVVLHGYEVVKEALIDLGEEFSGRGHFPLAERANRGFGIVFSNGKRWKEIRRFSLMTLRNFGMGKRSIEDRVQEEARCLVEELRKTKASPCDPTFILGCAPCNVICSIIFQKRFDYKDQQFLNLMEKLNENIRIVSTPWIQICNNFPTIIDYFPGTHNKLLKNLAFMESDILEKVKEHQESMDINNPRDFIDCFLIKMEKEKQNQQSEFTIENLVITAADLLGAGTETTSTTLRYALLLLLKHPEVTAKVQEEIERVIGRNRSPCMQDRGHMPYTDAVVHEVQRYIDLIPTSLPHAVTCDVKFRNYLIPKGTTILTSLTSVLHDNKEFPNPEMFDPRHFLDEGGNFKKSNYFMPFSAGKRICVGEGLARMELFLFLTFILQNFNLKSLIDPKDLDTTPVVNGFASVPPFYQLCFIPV

[3] = target: T1, C-C chemokine receptor type 2 (Homo sapiens, UniProt P41597); test: Displacement of [125I]MCP1 from CCR2 in human PBMC after 30 mins by gamma counter
T1 sequence (P41597 whole entry): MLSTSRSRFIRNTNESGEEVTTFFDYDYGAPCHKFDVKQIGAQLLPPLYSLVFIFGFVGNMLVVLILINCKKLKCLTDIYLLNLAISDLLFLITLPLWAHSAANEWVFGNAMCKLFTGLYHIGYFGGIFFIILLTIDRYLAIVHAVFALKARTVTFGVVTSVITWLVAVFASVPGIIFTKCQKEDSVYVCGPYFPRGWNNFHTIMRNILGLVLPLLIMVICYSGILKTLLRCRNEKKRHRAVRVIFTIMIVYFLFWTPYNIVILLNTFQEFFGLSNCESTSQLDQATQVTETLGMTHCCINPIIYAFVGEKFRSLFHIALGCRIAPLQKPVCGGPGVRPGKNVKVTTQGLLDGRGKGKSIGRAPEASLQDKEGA

Rattus norvegicus [4] = test: Oral bioavailability in rat at 10 mg/kg; format: ADME, organism-based; settings: in vivo; method in brief: as §1
Cytochrome P450 2C9 = Cytochrome P450 2C9 (Homo sapiens, UniProt P11712); test: Inhibition of CYP2C9; format: ADME
Cytochrome P450 2C9, sequence (P11712 whole entry): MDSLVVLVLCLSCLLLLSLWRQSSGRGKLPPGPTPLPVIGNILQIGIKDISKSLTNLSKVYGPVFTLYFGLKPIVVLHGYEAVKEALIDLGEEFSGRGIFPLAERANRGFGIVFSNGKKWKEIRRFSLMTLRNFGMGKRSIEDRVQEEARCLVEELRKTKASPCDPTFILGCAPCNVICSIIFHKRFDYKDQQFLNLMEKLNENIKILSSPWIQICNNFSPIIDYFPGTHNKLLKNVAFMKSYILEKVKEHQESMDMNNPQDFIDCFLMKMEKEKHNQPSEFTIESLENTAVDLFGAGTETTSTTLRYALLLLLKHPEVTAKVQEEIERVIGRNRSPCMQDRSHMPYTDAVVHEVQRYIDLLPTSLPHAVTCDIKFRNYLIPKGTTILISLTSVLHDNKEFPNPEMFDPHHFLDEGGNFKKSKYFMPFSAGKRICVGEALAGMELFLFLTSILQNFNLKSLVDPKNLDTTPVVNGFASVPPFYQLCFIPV

Rattus norvegicus [5] = test: Clearance in rat at 5 mg/kg, iv; format: ADME, organism-based; design: dose 5 mg/kg, route intravenous; settings: in vivo; method in brief: as §1
Cytochrome P450 2D6 = Cytochrome P450 2D6 (Homo sapiens, UniProt P10635); test: Inhibition of CYP2D6; format: ADME
Cytochrome P450 2D6, sequence (P10635 whole entry): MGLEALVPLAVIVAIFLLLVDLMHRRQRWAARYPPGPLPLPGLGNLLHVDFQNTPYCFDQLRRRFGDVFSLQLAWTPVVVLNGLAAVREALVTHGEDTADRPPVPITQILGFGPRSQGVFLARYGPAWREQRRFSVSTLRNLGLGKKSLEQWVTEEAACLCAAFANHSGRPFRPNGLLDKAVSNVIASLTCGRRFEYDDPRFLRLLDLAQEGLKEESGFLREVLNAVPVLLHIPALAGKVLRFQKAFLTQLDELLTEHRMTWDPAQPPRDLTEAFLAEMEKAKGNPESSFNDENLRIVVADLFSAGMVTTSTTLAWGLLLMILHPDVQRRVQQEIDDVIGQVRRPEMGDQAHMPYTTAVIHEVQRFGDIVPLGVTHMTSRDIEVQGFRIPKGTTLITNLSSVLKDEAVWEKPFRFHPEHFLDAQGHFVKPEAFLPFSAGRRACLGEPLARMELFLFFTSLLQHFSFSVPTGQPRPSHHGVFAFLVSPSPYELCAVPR

[6] = Cmax in cynomolgus monkey at 30 mg/kg, po; format: ADME, organism-based, Macaca fascicularis; design: dose 30 mg/kg, route oral; settings: in vivo; method in brief: as §1
[7] = Induction of cytochrome P450 up to 10 uM by luminometric luciferase assay; format: ADME
[8] = Half life in dog at 5 mg/kg, iv; format: ADME, organism-based, Canis lupus familiaris; design: dose 5 mg/kg, route intravenous; settings: in vivo; method in brief: as §1
[9] = Cmax in rat at 10 mg/kg, po; format: ADME, organism-based; design: dose 10 mg/kg, route oral; settings: in vivo; method in brief: as §1
[10] = Fraction unbound in human serum at 1 to 10 uM; format: ADME, cell-free
Method in brief: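 Serum protein binding measured in human serum at 1 and 10 μM test concentrations. Read-out is the free (unbound) fraction.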

[11] = AUC in chimpanzee at 4 mg/kg, po; format: ADME, organism-based, Pan troglodytes; design: dose 4 mg/kg, route oral; settings: plasma; method in brief: as §1
[12] = Oral bioavailability in cynomolgus monkey at 30 mg/kg; format: ADME, organism-based, Macaca fascicularis; settings: in vivo; method in brief: as §1
[13] = target: T1, C-C chemokine receptor type 2; test: Inhibition of human CCR2-mediated intracellular calcium mobilization by cell based assay; format: functional
[14] = target: T2, C-X-C chemokine receptor type 5 (Homo sapiens) (UniProt P32302); test: Inhibition of CXCR5 at 1 uM
T2 sequence (whole entry): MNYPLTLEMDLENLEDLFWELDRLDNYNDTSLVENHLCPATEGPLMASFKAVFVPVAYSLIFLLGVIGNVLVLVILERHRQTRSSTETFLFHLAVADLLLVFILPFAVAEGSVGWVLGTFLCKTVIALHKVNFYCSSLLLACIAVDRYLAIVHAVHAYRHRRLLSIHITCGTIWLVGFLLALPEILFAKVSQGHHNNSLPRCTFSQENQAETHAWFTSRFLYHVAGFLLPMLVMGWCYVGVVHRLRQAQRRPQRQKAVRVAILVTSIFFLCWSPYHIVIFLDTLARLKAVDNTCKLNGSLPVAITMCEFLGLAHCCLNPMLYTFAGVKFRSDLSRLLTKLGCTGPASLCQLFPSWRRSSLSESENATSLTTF
Method in brief: (§2)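 Cerep selectivity panel of over 50 ion channels, transporters, chemokine receptors and other GPCRs. Single test concentration of 1 μM, scored for significant inhibition.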

[15] = Oral bioavailability in dog at 30 mg/kg; format: ADME, organism-based, Canis lupus familiaris; settings: in vivo; method in brief: as §1
Rattus norvegicus [16] = test: AUC in rat at 10 mg/kg, po; format: ADME, organism-based, Plasma; design: dose 10 mg/kg, route oral; settings: in vivo; method in brief: as §1
[17] = target: C-C chemokine receptor type 5 (Homo sapiens) (UniProt P51681); test: Inhibition of CCR5 at 1 uM; method in brief: as §2
C-C chemokine receptor type 5 (Homo sapiens), sequence (P51681 whole entry, looked up): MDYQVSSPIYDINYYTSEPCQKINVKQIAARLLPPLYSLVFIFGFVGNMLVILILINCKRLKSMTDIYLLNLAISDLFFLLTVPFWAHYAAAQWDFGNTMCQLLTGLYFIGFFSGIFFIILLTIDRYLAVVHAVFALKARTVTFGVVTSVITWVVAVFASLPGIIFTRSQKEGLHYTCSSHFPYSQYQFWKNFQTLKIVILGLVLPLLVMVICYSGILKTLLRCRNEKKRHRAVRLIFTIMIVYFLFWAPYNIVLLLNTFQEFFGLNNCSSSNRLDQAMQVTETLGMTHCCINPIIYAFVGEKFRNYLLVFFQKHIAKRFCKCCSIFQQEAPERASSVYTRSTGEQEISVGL

[18] = Cmax in dog at 30 mg/kg, po; format: ADME, organism-based, Canis lupus familiaris; design: dose 30 mg/kg, route oral; settings: in vivo; method in brief: as §1
[19] = Oral bioavailability in chimpanzee at 4 mg/kg; format: ADME, organism-based, Pan troglodytes; settings: in vivo; method in brief: as §1
[20] = AUC in cynomolgus monkey at 30 mg/kg, po; format: ADME, organism-based, Macaca fascicularis; design: dose 30 mg/kg, route oral; settings: plasma; method in brief: as §1
[21] = Half life in human administered as qd; format: ADME, organism-based; settings: in vivo
Liver [22] = test: Metabolic stability in human liver S9 fraction assessed as glutathione adduct formation in presence of glutathione and NADPH; format: ADME, subcellular
[23] = Clearance in dog at 5 mg/kg, iv; format: ADME, organism-based, Canis lupus familiaris; design: dose 5 mg/kg, route intravenous; settings: in vivo; method in brief: as §1
[24] = target: T3, C-X-C chemokine receptor type 3 (Homo sapiens) (UniProt P49682); test: Inhibition of CXCR3 at 1 uM; method in brief: as §2
T3 sequence (whole entry): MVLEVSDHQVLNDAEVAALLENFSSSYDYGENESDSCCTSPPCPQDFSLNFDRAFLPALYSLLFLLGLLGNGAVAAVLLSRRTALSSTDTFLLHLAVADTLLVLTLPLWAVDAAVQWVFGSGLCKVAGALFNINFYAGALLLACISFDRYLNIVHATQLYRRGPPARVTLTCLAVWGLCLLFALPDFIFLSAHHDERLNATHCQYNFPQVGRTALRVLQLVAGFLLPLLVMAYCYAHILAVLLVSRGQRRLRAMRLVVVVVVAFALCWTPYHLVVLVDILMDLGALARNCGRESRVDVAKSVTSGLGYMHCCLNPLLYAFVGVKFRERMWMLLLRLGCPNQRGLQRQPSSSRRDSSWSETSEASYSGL

[25] = Clearance in chimpanzee at 1 mg/kg, iv; format: ADME, organism-based, Pan troglodytes; design: dose 1 mg/kg, route intravenous; settings: in vivo; method in brief: as §1
Liver [26] = test: Metabolic stability in human liver S9 fraction assessed as glutathione adduct formation in presence of glutathione; format: ADME, subcellular
[27] = Half life in cynomolgus monkey at 30 mg/kg, po; format: ADME, organism-based, Macaca fascicularis; design: dose 30 mg/kg, route oral; settings: in vivo; method in brief: as §1
[28] = target: T1, C-C chemokine receptor type 2; test: Inhibition of human CCR2-mediated Erk phosphorylation
[29] = Half life in rat at 10 mg/kg, po; format: ADME, organism-based; design: dose 10 mg/kg, route oral; settings: in vivo; method in brief: as §1
[30] = Cmax in chimpanzee at 4 mg/kg, po; format: ADME, organism-based, Pan troglodytes; design: dose 4 mg/kg, route oral; settings: in vivo; method in brief: as §1
[31] = Clearance in cynomolgus monkey at 5 mg/kg, iv; format: ADME, organism-based, Macaca fascicularis; design: dose 5 mg/kg, route intravenous; settings: in vivo; method in brief: as §1
[32] = target: T4, C-C chemokine receptor type 3 (Homo sapiens) (UniProt P51677); test: Inhibition of CCR3 at 1 uM; method in brief: as §2
T4 sequence (whole entry): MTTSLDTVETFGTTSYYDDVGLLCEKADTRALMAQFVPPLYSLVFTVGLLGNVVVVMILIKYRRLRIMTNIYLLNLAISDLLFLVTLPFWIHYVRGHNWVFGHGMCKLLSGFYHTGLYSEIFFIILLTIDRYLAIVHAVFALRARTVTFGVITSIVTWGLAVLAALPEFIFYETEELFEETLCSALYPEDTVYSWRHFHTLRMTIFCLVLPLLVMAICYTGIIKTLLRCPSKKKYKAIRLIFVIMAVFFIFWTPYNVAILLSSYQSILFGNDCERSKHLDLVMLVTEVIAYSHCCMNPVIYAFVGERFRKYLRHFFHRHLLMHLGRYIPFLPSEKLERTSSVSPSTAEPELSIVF

[33] = Half life in cynomolgus monkey at 5 mg/kg, iv; format: ADME, organism-based, Macaca fascicularis; design: dose 5 mg/kg, route intravenous; settings: in vivo; method in brief: as §1
Mus musculus = test: Dose normalized AUC in mouse at 10 mg/kg, po; format: ADME, organism-based; design: dose 10 mg/kg, route oral; settings: in vivo
Method in brief: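 Mouse oral PK screen by cassette dosing at 10 mg/kg, three animals per cassette. AUC is dose-normalized.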

[34] = Half life in chimpanzee at 4 mg/kg, po; format: ADME, organism-based, Pan troglodytes; design: dose 4 mg/kg, route oral; settings: in vivo; method in brief: as §1
[35] = AUC in dog at 30 mg/kg, po; format: ADME, organism-based, Canis lupus familiaris; design: dose 30 mg/kg, route oral; settings: plasma; method in brief: as §1
[36] = Tmax in cynomolgus monkey at 30 mg/kg, po; format: ADME, organism-based, Macaca fascicularis; design: dose 30 mg/kg, route oral; settings: in vivo; method in brief: as §1
[37] = Tmax in dog at 30 mg/kg, po; format: ADME, organism-based, Canis lupus familiaris; design: dose 30 mg/kg, route oral; settings: in vivo; method in brief: as §1
[38] = Half life in rat at 5 mg/kg, iv; format: ADME, organism-based; design: dose 5 mg/kg, route intravenous; settings: in vivo; method in brief: as §1

- Tmax [1]: 4 h
- half-life [2]: 3.8 h
- IC50 (Cytochrome P450 2C19): > 25000 nM
- IC50 [3]: 3.7 nM
- F (Rattus norvegicus [4]): 20%
- IC50 (Cytochrome P450 2C9): > 25000 nM
- CL (Rattus norvegicus [5]): 56.7 mL/min/kg
- IC50 (Cytochrome P450 2D6): > 25000 nM
- Cmax [6]: 2630 nM
- Activity [7]: Not Active
- half-life [8]: 3.5 h
- Cmax [9]: 573 nM
- fraction unbound at up to 10 µM [10]: 0.58
- AUC [11]: 4.94 µM·h
- bioavailability [12]: 13%
- IC50 [13]: 6 nM
- inhibition [14]: inactive
- bioavailability [15]: 31%
- AUC (Rattus norvegicus [16]): 3.657 µM·h
- inhibition [17]: inactive
- Cmax [18]: 7810 nM
- bioavailability [19]: 23%
- AUC [20]: 9.08 µM·h
- half-life [21]: 15 h
- Stability (Liver [22]): Stable
- clearance [23]: 9.5 mL/min/kg
- inhibition [24]: inactive
- clearance [25]: 5.83 mL/min/kg
- Stability (Liver [26]): Stable
- half-life [27]: 5.1 h
- IC50 [28]: 2.6 nM
- half-life [29]: 2.9 h
- Cmax [30]: 1120 nM
- clearance [31]: 13.7 mL/min/kg
- inhibition [32]: inactive
- half-life [33]: 2.2 h
- AUC/dose (Mus musculus): 617 nM·h
- half-life [34]: 5.3 h
- AUC [35]: 33.3 µM·h
- Tmax [36]: 1.5 h
- Tmax [37]: 1.5 h
- half-life [38]: 2.8 h
Structure (SMILES): COc1ccc([C@]2(O)CC[C@H](N3CC[C@@H](NC(=O)CNC(=O)c4cccc(C(F)(F)F)c4)C3)CC2)cn1.CS(=O)(=O)O

Reference: ChEMBL document CHEMBL1949557, “Discovery of INCB3284, a Potent, Selective, and Orally Bioavailable hCCR2 Antagonist” (ACS Med Chem Lett, 2011)
